From PubChem BioAssay
The entries come from a sample that favours hits as a whole.
Insulin prom act: TRM-6 insulin promoter activation. TRM-6 cells (human fetal islet line), insulin promoter eGFP reporter, imaging; plate-scaled: unstimulated 0, stimulated control 100. activation, % at 2 µM. 130,000 tested, 0.81% active. AID 1296;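 active = activation at 2 µM above a set limit, confirmed on inspection of the cell images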;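 note: share of cells whose green reporter signal exceeds an intensity cutoff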
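Test system: TRM-6 insulin promoter–eGFP reporter cells / Quantity: 1,000 cells per well / Reagent: tamoxifen inducer, 0.75 µM, in seeding medium / Compound dosing: 2 µM final, single concentration / Schedule: overnight tamoxifen, then two-day compound incubation at 37 °C / Measured by: automated fluorescence imaging of paraformaldehyde-fixed, Hoechst-counterstained cells, green channel / Read-out: percent activation from GFP-positive cell fraction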
Numbers stand for hits; - = inactive.

SMILES | Insulin prom act
CCOC(=O)c1c(NC(=O)c2ccc(Cl)cc2)csc1C | -
C/C(=N\NC(=O)CSc1nc(C)cc(C)n1)c1cccs1 | -
COc1cc(/C=N/NC(=O)c2ccncc2)ccc1OC(=O)c1ccc([N+](=O)[O-])cc1 | -
COc1ccc(/C=N/NC(=O)c2ccc(N(C)S(=O)(=O)c3ccccc3)cc2)cc1 | -
COc1cccc(/C=N/NC(=O)c2nc(-c3ccccc3)cc(-c3ccccc3)n2)c1 | -
CC1CCN(C(=O)CSc2nncn2C)CC1 | -
CCCc1cc(=O)oc2cc(Oc3ncccn3)ccc12 | 154
Cc1ccccc1N1CN(Cc2ccco2)CNC1=S | -
O=C(N/N=C\c1ccc(-c2ccc([N+](=O)[O-])cc2)o1)c1ccc2c(c1)OCO2 | -
C=C1C(O)C[C@H]2C(=C)CCC3[C@H](OC(=O)[C@]3(O)CO)[C@@H]12 (stereo not given in full) | 275.0
CCN(CC)c1ccc(NC(=O)c2ccc3c(c2)c(C)c(C)n3C)cc1 | -
COc1ccccc1N(CC(=O)Nc1cc(C)on1)S(=O)(=O)c1ccc(Cl)cc1 | -
O=C1NC(=O)/C(=C\c2cn(Cc3ccccc3F)c3ccccc23)N1 | -
Cn1c(NCc2c(O)ccc3ccccc23)nc2ccccc21 | -
O=C1CCC([N+](=O)[O-])C(c2cccc(Cl)c2Cl)N1 (stereo not given) | -
O=C(CNC(=S)N(Cc1ccccc1)Cc1cccs1)NCc1ccc(F)cc1 | -
CCOc1cc(S(=O)(=O)Nc2ccc(Cl)cn2)ccc1Cl | -
O=S(=O)(c1ccc(Cl)c(NC(=S)Nc2cccc(O)c2)c1)N1CCOCC1 | -
OCc1nc2ccccc2n1CC(O)Cn1ccc2ccccc21 (stereo not given) | 91
O=C(COc1ccc(F)cc1)Nc1ccc(-n2cnnn2)cc1 | -
COc1cc(/C=N\Nc2nc3ccccc3o2)cc(OC)c1OC | 468.8
Cc1nnc(SCC(=O)N2CCCCCC2)n(N)c1=O | -
CCC(C(=O)Nc1sc(C(N)=O)c(C)c1C(=O)OC)c1ccccc1 (stereo not given) | -
COC(=O)C1=C(C)NC(=S)NC1c1ccco1 (stereo not given) | -
Cc1ccccc1-c1cc(C(=O)Nc2sc(C(=O)OC(C)C)c(C)c2C#N)c2ccccc2n1 | -
SMILES | Insulin prom act
O=C(NCCCn1ccnc1)C(=O)NCC1OCCN1S(=O)(=O)c1ccc(Br)cc1 (stereo not given) | -
Cc1ccc(NC(=O)/C=C/c2ccc([N+](=O)[O-])s2)cc1 | 270
COc1ccc(CCC(=O)Nc2c(C)n(C)n(-c3ccccc3)c2=O)cc1 | -
Cc1cccc(OCC(O)CNC(=O)c2ccccc2C(=O)O)c1 (stereo not given) | -
O=C(NCC(c1cccnc1)N1CCOCC1)NC1CCCCC1 (stereo not given) | -
COc1ccc(C(=O)N/C(=C/c2ccco2)C(=O)NC2CCS(=O)(=O)C2)cc1 (stereo not given) | -
O=c1oc2cc(O)ccc2cc1-c1nc2c(s1)CCc1ccccc1-2 | 733
CCn1c(NC(=O)c2ccc(C)cc2)c2ccccc2nc1=O | -
Cc1ccc(NC(=O)COc2ccc(CCO)cc2-n2nc3ccccc3n2)cc1C | -
CSc1nc2c(c(-c3ccccc3)c1C#N)CCC2 | 411.1
CC(=O)Nc1ccc(NC(=O)CCSCCc2ccccn2)cc1 | -
Cc1nc(NC(=O)COc2ccccc2)sc1C(=O)Nc1ccccc1 | -
Cc1cc(=O)[nH]c2c(N=Nc3ccc(O)cc3)c(N)nn12 | 383
CCOC(=O)c1ccc(S(=O)(=O)NNC(=O)COc2ccccc2C)cc1 | -
CC1Cc2ccccc2N1C(=O)CO/N=C/c1ccc(OC(F)F)cc1 (stereo not given) | -
S=C(NC1CCCCC1)NC1CC2CCC(C1)N2Cc1ccccc1 (stereo not given) | -
Cc1ccc2nc(/C(C#N)=C\c3cc(C)n(-c4cccc([N+](=O)[O-])c4)c3C)[nH]c2c1 | -
Clc1ccc(-c2nc(N3CCCCC3)nc3ccccc23)cc1 | -
O=C(Nc1ccccc1)c1ccncc1 | -
Cc1ccc(CNC(=O)C2CCN(S(=O)(=O)c3c(C)noc3C)CC2)cc1 | 76
COc1cccc(-c2ccc(SCc3ccccn3)nn2)c1 | -
CCCN1C(=O)c2ccc(C(=O)Nc3nccs3)cc2C1=O | 475.0
CN(Cc1ccccc1)Cc1nc2c([nH]1)c(=O)n(C)c(=O)n2C | 105
Cc1cc(NC(=O)CSc2nc(-c3ccccc3)cs2)no1 | -
COC(=O)[C@H]1CCCN1C(=O)Nc1cccc(Oc2c(F)c(F)c(F)c(F)c2F)c1 | -
SMILES | Insulin prom act
O=C(N=Nc1c(O)[nH]c2ccc(Cl)cc12)c1cc(-c2cccs2)nc2ccccc12 | -
COCCN1C(=O)c2oc3cc(C)c(C)cc3c(=O)c2C1c1cccc(O)c1 (stereo not given) | -
CC(C)(C)NC(=O)NC(=O)COC(=O)CNS(=O)(=O)c1ccc(Br)cc1Cl | -
O=C(/C=C/c1ccccc1Cl)NCCc1ccc(F)cc1 | -
Cc1ccc(N=Nc2c(N)nn3c(C)cc(C)nc23)cc1 | -
Cc1noc(C)c1COc1cccc(C(=O)N2CCc3ccccc32)c1 | -
O=C(O)c1cc(/C=N\O)ccc1OCc1ccccc1 | -
COc1ccc(C)cc1N(CC(=O)N/N=C/c1ccc2c(c1)OCO2)S(C)(=O)=O | -
COc1ccc(F)cc1S(=O)(=O)N1CCCN(S(=O)(=O)c2cc(F)ccc2OC)CC1 | -
Cc1ccc(NC(=O)c2cc(NC(=O)c3ccccc3C(=O)O)ccc2N2CCCCC2)cc1 | -
COC(=O)c1c(NC(=O)CSc2nnnn2-c2ccccc2)sc2c1CCCC2 | -
CCCCCC(=O)NNC1=NCC(Cc2cccc(Cl)c2)S1 (stereo not given) | -
COc1ccc(F)cc1S(=O)(=O)N1CCCC(C)C1 (stereo not given) | -
Cc1cc(C)c2nc(SCC(=O)Nc3ccccc3N3CCOCC3)c(C#N)cc2c1 | -
CC(=O)Nc1ccc(NC(=O)COC(=O)Cc2cccs2)cc1 | -
O=C(NCc1ccccn1)C1CCCCC1 | -
CCOc1cc(NC(=O)c2cccs2)c(OCC)cc1NC(=O)c1ccco1 | -
ClCC1NCC(c2ccccc2Cl)c2c1[nH]c1ccccc21 (stereo not given) | 585.7
COC(=O)c1cn(C(=O)c2ccc(C)c(C)c2)c2ccccc12 | -
CCOc1ccc(N2C(=O)C3C(c4ccc(O)cc4)NC(CCSC)(C(=O)OC)C3C2=O)cc1 (stereo not given) | -
CC(=O)Nc1nc(C)nc(C)c1C(C)=O | 129
Cc1ccc(C2C(C#N)=C(N)N(c3ncn[nH]3)C3=C2C(=O)CC(C)(C)C3)cc1 (stereo not given) | -
O=C(c1cccc(N2C(=O)C3CC=CCC3C2=O)c1)N1CCCc2ccccc21 (stereo not given) | -
CCOCCCNc1nc2c(C)cccn2c(=O)c1/C=C1\SC(=S)N(CC(C)C)C1=O | 223
CCOC(=O)COn1c(=O)c(-c2ccc(OC)c(OC)c2)[n+]([O-])c2ccccc21 | -
SMILES | Insulin prom act
COc1ccc2c(C(=O)CN3CCN(c4ccccc4)CC3)c[nH]c2c1 | 94.4
COC(=O)c1ccc(-c2nc3ccccc3[nH]2)cc1 | -
COc1ccc(C(C)NC(=O)Cc2ccc(Br)cc2)cc1 (stereo not given) | -
CC(=O)c1ccc(NC(=O)N2CCN(c3cccc(Cl)c3)CC2)cc1 | -
CCCCn1c(=O)[nH]c(=O)c2c1nc(COC(=O)c1c(C)noc1C)n2CCC | -
CCN(CC)S(=O)(=O)c1cccc(-c2n[nH]c(=S)n2/N=C/c2ccc(Br)cc2)c1 | 438.5
